The values that follow come from ChEMBL document CHEMBL5143736, “Discovery and Optimization of a Synthetic Class of Nectin-4-Targeted CD137 Agonists for Immuno-oncology” (J Med Chem, 2022).

Series [1] concerns the target T1, Tumor necrosis factor receptor superfamily member 9 (Homo sapiens, UniProt Q07011). Put plainly: Binding affinity to human CD137 assessed as dissociation constant by surface plasmon resonance analysis. The essentials:
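Biacore T200 SPR, human CD137, 25 °C. Peptide series in PBS/0.05% Tween 20 with 0.5% DMSO: top 500 nM (threefold) or 10 μM (twofold), 6 further dilutions. Flow 90 μL/min, 60 s association, 100–600 s dissociation, glycine pH 2 regeneration. DMSO-corrected and double-referenced; kinetic fit gives ka, kd, KD.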
(Surface plasmon resonance follows binding to a sensor surface in real time, without labels.)

The nature of series [2]: Half life in Sprague-Dawley rat at 2 mg/kg, iv by LC/MS/MS analysis. Particulars: in vivo.
Series [3] deals with T1, Tumor necrosis factor receptor superfamily member 9. Put plainly: Binding affinity to human CD137 assessed as dissociation constant using 1:1 Nectin-4/CD137 by surface plasmon resonance analysis. The note with it: filed as agonist. The essentials: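 Biacore T200 SPR against human CD137 protein at 25 °C. Peptide series in PBS/0.05% Tween 20 with 0.5% final DMSO; top concentration 500 nM (6 further threefold dilutions) or 10 μM (6 further twofold dilutions). 60 s association, 100–600 s dissociation, 10 mM glycine pH 2 regeneration. Data DMSO-corrected and double-referenced; kinetic fit gives ka, kd and KD.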

The test system of series [4] is PBMC. As to the kind of experiment: […] activity in human PBMC stimulated with anti-CD3-mediated CD137 expression in cocultured with […] cell line assessed as increase in secretion of IFN gamma incubated for 48 hrs by Luminex assay. In kind it is functional, cell-based. The note with it: DDE = dose-dependent effect. The essentials:
(§1)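 Healthy-donor PBMCs were thawed into R10 medium and cocultured with HT1376 cells at 10:1 effector:target (1×10^5 PBMC:1×10^4 tumor cells per well). Soluble anti-CD3 OKT3 (100 ng/mL) was added on day 0, then compound, 37 °C, 5% CO2. Supernatant IFNγ and IL-2 taken at 24 and 48 h, measured by Luminex. Four-parameter fit, n = 3, repeated in multiple donors.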

The subject of series [5] is PBMC. As to the kind of experiment: […] activity in human PBMC stimulated with anti-CD3-mediated CD137 expression in cocultured with […] cell line assessed as increase in secretion of IL2 incubated for 48 hrs by Luminex assay. It counts as functional, cell-based. Particulars: DDE = dose-dependent effect. The essentials:
as §1

T1 sequence (Q07011 whole entry): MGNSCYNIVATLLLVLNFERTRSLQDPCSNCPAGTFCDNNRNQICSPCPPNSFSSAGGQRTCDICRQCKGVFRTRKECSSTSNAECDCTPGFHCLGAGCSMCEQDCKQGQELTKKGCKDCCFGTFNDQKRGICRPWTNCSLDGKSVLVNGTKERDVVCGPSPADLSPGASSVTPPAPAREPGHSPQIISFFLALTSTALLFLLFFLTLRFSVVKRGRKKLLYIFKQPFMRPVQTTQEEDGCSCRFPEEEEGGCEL

In general, Kd refers to the equilibrium constant for the complex coming apart. Take `CCCC[C@@H]1NC(=O)[C@H](Cc2ccc(O)cc2)NC(=O)[C@@H]2CCCN2C(=O)[C@H](CCC(=O)O)NC(=O)[C@H](C)NC(=O)[C@H](Cc2ccccc2)NC(=O)[C@@H]2CSCCC(=O)N3CN(CN(C3)C(=O)CCSC[C@H](NC(C)=O)C(=O)N[C@@H](CC(C)(C)C)C(=O)N3CCC[C@H]3C(=O)N[C@@H](CCC(=O)O)C(=O)N[C@H](CCCCNC(=O)CCc3cn(CCOCCOCCOCCOCCOCCC(=O)N[C@H]4CSCCC(=O)N5CN6CN(C5)C(=O)CCSC[C@H](NC(=O)[C@@H](CC(=O)O)NC(=O)[C@H](Cc5cccc7ccccc57)NC(=O)[C@@H]5CCCN5C4=O)C(=O)N[C@@H](CCSC)C(=O)N[C@@H](CCCCNC(=N)N)C(=O)N[C@@H](CC(=O)O)C(=O)N[C@@H](Cc4c[nH]c5ccccc45)C(=O)N[C@@H](CO)C(=O)N[C@@H]([C@@H](C)O)C(=O)N4CCC[C@H]4C(=O)N4C[C@H](O)C[C@H]4C(=O)N[C@@H](Cc4c[nH]c5ccccc45)C(=O)N[C@H](C(N)=O)CSCCC6=O)nn3)C(=O)N3CCC[C@H]3C(=O)N[C@@H](Cc3ccc(O)cc3)C(=O)N2)C(=O)CCSC[C@@H](C(N)=O)NC1=O`: in series [1], the dissociation constant (Kd) came to 2370 nM.

On to `CCCC[C@@H]1NC(=O)[C@H](Cc2ccc(O)cc2)NC(=O)[C@@H]2CCCN2C(=O)[C@H](CC(N)=O)NC(=O)[C@H](C)NC(=O)[C@H](Cc2ccccc2)NC(=O)[C@@H]2CSCCC(=O)N3CN(CN(C3)C(=O)CCSC[C@H](NC(C)=O)C(=O)N[C@@H](CC(C)(C)C)C(=O)N3CCC[C@H]3C(=O)N[C@@H](CCC(=O)O)C(=O)N[C@H](CCCCNC(=O)CCc3cn(CCOCCOCCOCCOCCOCCC(=O)N[C@H]4CSCCC(=O)N5CN6CN(C5)C(=O)CCSC[C@H](NC(=O)[C@@H](CC(=O)O)NC(=O)[C@H](Cc5cccc7ccccc57)NC(=O)[C@@H]5CCCN5C4=O)C(=O)N[C@@H](CCSC)C(=O)N[C@@H](CCCCNC(=N)N)C(=O)N[C@@H](CC(=O)O)C(=O)N[C@@H](Cc4c[nH]c5ccccc45)C(=O)N[C@@H](CO)C(=O)N[C@@H]([C@@H](C)O)C(=O)N4CCC[C@H]4C(=O)N4C[C@H](O)C[C@H]4C(=O)N[C@@H](Cc4c[nH]c5ccccc45)C(=O)N[C@H](C(N)=O)CSCCC6=O)nn3)C(=O)N3CCC[C@H]3C(=O)N[C@@H](Cc3ccc(O)cc3)C(=O)N2)C(=O)CCSC[C@@H](C(N)=O)NC1=O`, for which the Kd in series [1] turned out to be 878 nM.

As a reminder, the half-life is how long it takes for the measured level to halve. Take `CCCC[C@@H]1NC(=O)[C@H](Cc2ccc(O)cc2)NC(=O)[C@@H]2CCCN2C(=O)[C@H](CC(=O)O)NC(=O)[C@H](C)NC(=O)[C@H](Cc2ccccc2)NC(=O)[C@@H]2CSCCC(=O)N3CN(CN(C3)C(=O)CCSC[C@@H](C(=O)N[C@@H](CNC(=O)CCOCCOCCOCCOCCOCCn3cc(CCC(=O)N[C@H]4CSCCC(=O)N5CN6CN(C5)C(=O)CCSC[C@H](NC(=O)[C@@H](CC(=O)O)NC(=O)[C@H](Cc5cccc7ccccc57)NC(=O)[C@@H]5CCCN5C4=O)C(=O)N[C@@H](CCSC)C(=O)N[C@@H](CCCCNC(=N)N)C(=O)N[C@@H](CC(=O)O)C(=O)N[C@@H](Cc4c[nH]c5ccccc45)C(=O)N[C@@H](CO)C(=O)N[C@@H]([C@@H](C)O)C(=O)N4CCC[C@H]4C(=O)N4C[C@H](O)C[C@H]4C(=O)N[C@@H](Cc4c[nH]c5ccccc45)C(=O)N[C@H](C(N)=O)CSCCC6=O)nn3)C(N)=O)NC1=O)C(=O)CCSC[C@H](NC(C)=O)C(=O)N[C@@H](CC(C)(C)C)C(=O)N1CCC[C@H]1C(=O)N[C@@H](CCC(=O)O)C(=O)N[C@H](C)C(=O)N1CCC[C@H]1C(=O)N[C@@H](Cc1ccc(O)cc1)C(=O)N2`: the half-life in series [2] was 57.6 min.

In the case of `CCCC[C@@H]1NC(=O)[C@H](Cc2ccc(O)cc2)NC(=O)[C@@H]2CCCN2C(=O)[C@H](CC(=O)O)NC(=O)[C@H](C)NC(=O)[C@H](Cc2ccccc2)NC(=O)[C@@H]2CSCCC(=O)N3CN(CN(C3)C(=O)CCSC[C@@H](C(=O)N[C@@H](CNC(=O)CCc3cn(CCOCCOCCOCCOCCOCCOCCOCCOCCOCCOCCNC(=O)N[C@H]4CSCCC(=O)N5CN6CN(C5)C(=O)CCSC[C@H](NC(=O)[C@@H](CC(=O)O)NC(=O)[C@H](Cc5cccc7ccccc57)NC(=O)[C@@H]5CCCN5C4=O)C(=O)N[C@@H](CCSC)C(=O)N[C@@H](CCCCNC(=N)N)C(=O)N[C@@H](CC(=O)O)C(=O)N[C@@H](Cc4c[nH]c5ccccc45)C(=O)N[C@@H](CO)C(=O)N[C@@H]([C@@H](C)O)C(=O)N4CCC[C@H]4C(=O)N4C[C@H](O)C[C@H]4C(=O)N[C@@H](Cc4c[nH]c5ccccc45)C(=O)N[C@H](C(N)=O)CSCCC6=O)nn3)C(N)=O)NC1=O)C(=O)CCSC[C@H](NC(=O)[C@H](C)NC(C)=O)C(=O)NC([C@@H](C)CC)C(=O)N[C@@H](CCC(=O)O)C(=O)N[C@@H](CCC(=O)O)C(=O)NCC(=O)N[C@@H](CCC(N)=O)C(=O)N[C@@H](Cc1ccc(O)cc1)C(=O)N2` (some centres not stated), the Activity in series [3] came out at 73 nM.

In the case of `CCCC[C@@H]1NC(=O)[C@H](Cc2ccc(O)cc2)NC(=O)[C@@H]2CCCN2C(=O)[C@H](CC(=O)O)NC(=O)[C@H](C)NC(=O)[C@H](Cc2ccccc2)NC(=O)[C@@H]2CSCCC(=O)N3CN(CN(C3)C(=O)CCSC[C@@H](C(=O)N[C@@H](CNC(=O)CCc3cn(CCOCCOCCOCCOCCOCCOCCOCCOCCOCCOCCOCCOCCC(=O)NCCC(=O)N(C)CC(=O)N(C)CC(=O)N(C)CC(=O)N(C)CC(=O)N(C)CC(=O)N(C)CC(=O)N(C)CC(=O)N(C)CC(=O)N(C)CC(=O)N(C)CC(=O)N[C@H]4CSCCC(=O)N5CN6CN(C5)C(=O)CCSC[C@H](NC(=O)[C@@H](CC(=O)O)NC(=O)[C@H](Cc5cccc7ccccc57)NC(=O)[C@@H]5CCCN5C4=O)C(=O)N[C@H](CCSC)C(=O)N[C@@H](CCCCNC(=N)N)C(=O)N[C@H](CC(=O)O)C(=O)N[C@@H](Cc4c[nH]c5ccccc45)C(=O)N[C@@H](CO)C(=O)N[C@@H]([C@H](C)O)C(=O)N4CCC[C@H]4C(=O)N4C[C@H](O)C[C@H]4C(=O)N[C@@H](Cc4c[nH]c5ccccc45)C(=O)N[C@H](C(N)=O)CSCCC6=O)nn3)C(N)=O)NC1=O)C(=O)CCSC[C@H](NC(C)=O)C(=O)N[C@@H](CC(C)(C)C)C(=O)N1CCC[C@H]1C(=O)N[C@@H](CCC(=O)O)C(=O)N[C@@H](C)C(=O)N1CCC[C@H]1C(=O)N[C@@H](Cc1ccc(O)cc1)C(=O)N2`, the half-life in series [2] is 21.6 min. Moreover, the Activity entry in the series on PBMC [4] and with PBMC [5] was “Dde” each time.
